The subject of data set [1] is hepatocellular carcinoma cell line (HepG2). Description: MTT-based cytotoxicity assay, HepG2. It is filed as cell-based, human. To be noted: read-out: Anticancer (IC50) HepG2. In short, it runs like this: (§1)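 Cells seeded at 10 000/well in medium with 5% FBS and held 48 h at 37 °C, 5% CO₂, 100% humidity. Test compound at various concentrations added for 48 h under the same conditions, in triplicate, with compound-free medium as control. MTT (5 mg ml⁻¹ solution) added for 4 h at 37 °C, formazan dissolved in DMSO, A570 read. % inhibition = 100 − A(sample)/A(control) × 100.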
For orientation: Tetrazolium assays rely on reduction of a dye to a coloured formazan, in cell work by metabolically active cells.

Data set [2] deals with human skin cancer cell line (A375). Description: MTT-based cytotoxicity assay, A375. It is filed as cell-based. An outline of the steps:
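Cells seeded at 10 000/well in medium with 5% FBS, grown 48 h at 37 °C, 5% CO₂, then exposed to test compound at various concentrations (up to 100 μM) for 48 h, in triplicate; medium alone as control. MTT solution (5 mg ml⁻¹) added for 4 h at 37 °C, formazan dissolved in DMSO, absorbance read at 570 nm; inhibition % = 100 − (A sample/A control × 100).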

The test system of data set [3] is non-cancerous normal cell (Vero). The data set can be described thus: MTT-based cytotoxicity assay, normal Vero cell. To be noted: for Cytotoxicity to non-cancerous cells (in words): cell viability assay up to 100 μM, Fig. 3. In short, it runs like this:
as §1

The test system of data set [4] is breast cancer cell line (MCF-7). The data set can be described thus: MTT-based cytotoxicity assay, MCF-7. It is filed as cell-based, human. Conditions: read-out: Anticancer (IC50) MCF-7. In short, it runs like this: as §1
In data set [5] the test system is laryngeal carcinoma cell line (Hep-2). The data set can be described thus: MTT-based cytotoxicity assay, Hep-2. It counts as cell-based, human. Conditions: read-out: Anticancer (IC50) Hep-2. In short, it runs like this:
as §1

[6] abbreviates: MTT, 48 hours, average of three independent experiments.
Setting [7] is: Homo sapiens, A-375, 48 h, read-out: Anticancer (IC50) A375, MTT, 48 hours, average of three independent experiments.

Where two headings read alike, the source gives them in different places.

Take “2-(2-Nitrophenyl)imidazo[1,2-a]pyrazin-3-amine [10l]”: the IC50 was found to be 32 ± 4.64 µM in data set [1] (setting [6]); 27 ± 5 µM in data set [2] (read-out: Anticancer (IC50) A375, MTT, 48 hours, average of three independent experiments); 67 ± 4.54 µM in data set [3] (read-out: Anticancer (IC50) Vero, MTT, 48 hours, non-cancerous normal cell, average of three independent experiments); 80 ± 4.53 µM in data set [4] (setting [6]); 64 ± 2.45 µM in data set [5] (setting [6]).
As to `Nc1c(-c2ccc([N+](=O)[O-])cc2)nc2cnccn12` [10c, 2-(4-Nitrophenyl)imidazo[1,2-a]pyrazin-3-amine], the IC50 in data set [1] (Homo sapiens, HepG2, 48 h) was 30 ± 1.43 µM; in data set [2] (setting [7]), 24 ± 2.48 µM; in data set [4] (Homo sapiens, MCF7, 48 h), 40 ± 3.8 µM; in data set [5] (Homo sapiens, HEp-2, 48 h), 45 ± 1.6 µM.
On to `CC(C)(C)Nc1c(-c2ccc(N)cc2)nc2ccccn12` [12b, 2-(4-Aminophenyl)-N-(tert-butyl)imidazo[1,2-a]pyridin-3-amine], for which the IC50 in data set [1] (Homo sapiens, HepG2, 48 h) came out at 13 ± 1.2 µM; in data set [2] (setting [7]) it was 11 ± 0.07 µM; in data set [4] (Homo sapiens, MCF7, 48 h) it was 11 ± 0.5 µM; in data set [5] (Homo sapiens, HEp-2, 48 h), 11 ± 0.8 µM. Besides, in data set [3], the “Cytotoxicity to non-cancerous cells (in words)” value is recorded as “non-toxic to non-cancerous cells”.
For `CC(C)(C)Nc1c(-c2ccc([N+](=O)[O-])cc2)nc2cnccn12` [10a, N-(tert-Butyl)-2-(4-nitrophenyl)imidazo[1,2-a]pyrazin-3-amine], the IC50 is 40 ± 2.52 µM in data set [1] (Homo sapiens, HepG2, 48 h); 36 ± 3.1 µM in data set [2] (setting [7]); over 100 µM in data set [4] (Homo sapiens, MCF7, 48 h); 50 ± 3.42 µM in data set [5] (Homo sapiens, HEp-2, 48 h).
For `Nc1ccccc1-c1nc2cnccn2c1N` [10g, 2-(2-Aminophenyl)imidazo[1,2-a]pyrazin-3-amine], in that order: 25 ± 4.54 µM, 20 ± 5.8 µM, 30 ± 1.24 µM and 22 ± 2.15 µM.
Taken in the same sequence, the figures for `COc1cccc2c1C(=O)c1c(O)c3c(c(O)c1C2=O)C[C@@](O)(C(=O)CO)C[C@@H]3O[C@H]1C[C@H](N)[C@H](O)[C@H](C)O1` [Doxorubicin, reference compound] were 1.5 ± 0.09 µM, 5.16 µM, 0.85 ± 0.02 µM and 10 ± 0.5 µM.
As to `CN(C)c1ccc(-c2nc3cnccn3c2N)cc1` [10i, 2-(4-(Dimethylamino)phenyl)imidazo[1,2-a]pyrazin-3-amine], the IC50 stood at 26 ± 0.9 µM in data set [1] (Homo sapiens, HepG2, 48 h); 16 ± 1.2 µM in data set [2] (setting [7]); 17 ± 0.52 µM in data set [4] (Homo sapiens, MCF7, 48 h); 28 ± 3.1 µM in data set [5] (Homo sapiens, HEp-2, 48 h). Further, the “Cytotoxicity to non-cancerous cells (in words)” value in data set [3] is “non-toxic to non-cancerous cells”.
Take `O=[N+]([O-])c1ccc(-c2nc3ccccn3c2NC2CCCCC2)cc1` [12k, N-Cyclohexyl-2-(4-nitrophenyl)imidazo[1,2-a]pyridin-3-amine]: the IC50 in data set [1] (Homo sapiens, HepG2, 48 h) was found to be 40 ± 1.5 µM; in data set [2] (setting [7]), 41 ± 5 µM; in data set [4] (Homo sapiens, MCF7, 48 h), 52 ± 0.8 µM; in data set [5] (Homo sapiens, HEp-2, 48 h), 30 ± 8 µM.
Take `CC(C)(C)Nc1c(-c2ccc(N)cc2)nc2cnccn12` [10b, 2-(4-Aminophenyl)-N-(tert-butyl)imidazo[1,2-a]pyrazin-3-amine]: the IC50 is 18 ± 1.32 µM in data set [1] (Homo sapiens, HepG2, 48 h); 16 ± 0.96 µM in data set [2] (setting [7]); 21 ± 1.64 µM in data set [4] (Homo sapiens, MCF7, 48 h); 20 ± 1.64 µM in data set [5] (Homo sapiens, HEp-2, 48 h). The “Cytotoxicity to non-cancerous cells (in words)” value in data set [3] was “non-toxic to non-cancerous cells”.
For the compound `CN(C)c1ccc(-c2nc3ccccn3c2NC(C)(C)C)cc1` [12i, N-(tert-Butyl)-2-(4-(dimethylamino)phenyl)imidazo[1,2-a]pyridin-3-amine], the concentration for half-maximal inhibition (IC50) in data set [1] (Homo sapiens, HepG2, 48 h) was 19 ± 1.3 µM; in data set [2] (setting [7]) it was 12 ± 0.7 µM; in data set [4] (Homo sapiens, MCF7, 48 h), 17 ± 0.92 µM; in data set [5] (Homo sapiens, HEp-2, 48 h), 20 ± 2.7 µM. Also, the “Cytotoxicity to non-cancerous cells (in words)” value in data set [3] is on record as “non-toxic to non-cancerous cells”.
As for `Nc1c(-c2ccc([N+](=O)[O-])cc2)nc2ccccn12` [12c, 2-(4-Nitrophenyl)imidazo[1,2-a]pyridin-3-amine], the IC50 in data set [1] (Homo sapiens, HepG2, 48 h) is 48 ± 4.8 µM; in data set [2] (setting [7]) it was 50 ± 1.8 µM; in data set [4] (Homo sapiens, MCF7, 48 h) it was over 100 µM; in data set [5] (Homo sapiens, HEp-2, 48 h) it was 35 ± 2.4 µM.
For `CC(C)(C)Nc1c(-c2ccc([N+](=O)[O-])cc2)nc2ccccn12` [12a, N-(tert-Butyl)-2-(4-nitrophenyl)imidazo[1,2-a]pyridin-3-amine], in that order: 30 ± 2.5 µM, 45 ± 2.5 µM, 55 ± 5.25 µM and 32 ± 5.5 µM.
For `Nc1ccc(-c2nc3cnccn3c2N)cc1` [10d, 2-(4-Aminophenyl)imidazo[1,2-a]pyrazin-3-amine], in that order: 34 ± 2.64 µM, 25 ± 1.45 µM, 30 ± 3.32 µM and 38 ± 2.2 µM.
Taken in the same sequence, the figures for `CC(C)(C)Nc1c(-c2ccccc2N)nc2cnccn12` [10f, 2-(2-Aminophenyl)-N-(tert-Butyl)imidazo[1,2-a]pyrazin-3-amine] were 20 ± 4.64 µM, 20 ± 1.57 µM, 26 ± 2.38 µM and 25 ± 5.2 µM.
For `Nc1ccccc1-c1nc2ccccn2c1N` [12h, 2-(2-Aminophenyl)imidazo[1,2-a]pyridin-3-amine], the IC50 stood at 54 ± 1.5 µM in data set [1] (Homo sapiens, HepG2, 48 h); 55 ± 1.5 µM in data set [2] (setting [7]); 61 ± 2.4 µM in data set [4] (Homo sapiens, MCF7, 48 h); 44 ± 1.4 µM in data set [5] (Homo sapiens, HEp-2, 48 h).
Taken in the same sequence, the figures for `Nc1ccc(-c2nc3ccccn3c2NC2CCCCC2)cc1` [12l, 2-(4-Aminophenyl)-N-cyclohexylimidazo[1,2-a]pyridin-3-amine] were 25 ± 0.2 µM, 30 ± 0.1 µM, 35 ± 1.5 µM and 20 ± 5.2 µM.
Taken in the same sequence, the figures for `CN(C)c1ccc(-c2nc3cnccn3c2NC(C)(C)C)cc1` [10h, N-(tert-Butyl)-2-(4-(dimethylamino)phenyl)imidazo[1,2-a]pyrazin-3-amine] were 34 ± 5.5 µM, 30 ± 2.84 µM, 50 ± 6.41 µM and 45 ± 0.5 µM.
Taken in the same sequence, the figures for `CC(C)(C)Nc1c(-c2ccccc2[N+](=O)[O-])nc2cnccn12` [10e, N-(tert-Butyl)-2-(2-nitrophenyl)imidazo[1,2-a]pyrazin-3-amine] were 40 ± 2.52 µM, 34 ± 3.2 µM, 100 ± 8.64 µM and 80 ± 1.37 µM.
On to `O=[N+]([O-])c1ccc(-c2nc3cnccn3c2NC2CCCCC2)cc1` [10j, N-Cyclohexyl-2-(4-nitrophenyl)imidazo[1,2-a]pyrazin-3-amine], for which the IC50 in data set [1] (Homo sapiens, HepG2, 48 h) came to 40 ± 1.4 µM; in data set [2] (setting [7]), 25 ± 5.41 µM; in data set [4] (Homo sapiens, MCF7, 48 h), 24 ± 0.15 µM; in data set [5] (Homo sapiens, HEp-2, 48 h), 44 ± 6.4 µM.
For `CN(C)c1ccc(-c2nc3ccccn3c2N)cc1` [12j, 2-(4-(Dimethylamino)phenyl)imidazo[1,2-a]pyridin-3-amine], in that order: 35 ± 4.8 µM, 25 ± 1.4 µM, 30 ± 5 µM and 45 ± 5 µM.
Taken in the same sequence, the figures for `Nc1ccc(-c2nc3ccccn3c2N)cc1` [12d, 2-(4-Aminophenyl)imidazo[1,2-a]pyridin-3-amine] were 35 ± 2.5 µM, 38 ± 2.4 µM, 50 ± 1.82 µM and 20 ± 5.8 µM.
For the compound `Nc1ccc(-c2nc3cnccn3c2NC2CCCCC2)cc1` [10k, 2-(4-Aminophenyl)-N-cyclohexylimidazo[1,2-a]pyrazin-3-amine], the IC50 in data set [1] (Homo sapiens, HepG2, 48 h) was determined as 28 ± 2.48 µM; in data set [2] (setting [7]), 30 ± 1.5 µM; in data set [4] (Homo sapiens, MCF7, 48 h) it was 65 ± 2.41 µM; in data set [5] (Homo sapiens, HEp-2, 48 h), 34 ± 4.56 µM.
As for `CC(C)(C)Nc1c(-c2ccccc2N)nc2ccccn12` [12f, 2-(2-Aminophenyl)-N-(tert-butyl)imidazo[1,2-a]pyridin-3-amine], the half-inhibitory concentration (IC50) in data set [1] (Homo sapiens, HepG2, 48 h) turned out to be 32 ± 0.1 µM; in data set [2] (setting [7]) it was 28 ± 1.5 µM; in data set [4] (Homo sapiens, MCF7, 48 h), 24 ± 5.8 µM; in data set [5] (Homo sapiens, HEp-2, 48 h), 28 ± 5 µM.
For `Nc1c(-c2ccccc2[N+](=O)[O-])nc2ccccn12` [12g, 2-(2-Nitrophenyl)imidazo[1,2-a]pyridin-3-amine], in that order: over 100 µM, 62 ± 2.4 µM, over 100 µM and 50 ± 5.2 µM.
For `Nc1ccccc1-c1nc2cnccn2c1NC1CCCCC1` [10m, 2-(2-Aminophenyl)-N-cyclohexylimidazo[1,2-a]pyrazin-3-amine], in that order: 20 ± 2.15 µM, 23 ± 1.5 µM, 44 ± 2.68 µM and 28 ± 4.28 µM.
Taken in the same sequence, the figures for `CC(C)(C)Nc1c(-c2ccccc2[N+](=O)[O-])nc2ccccn12` [12e, N-(tert-Butyl)-2-(2-nitrophenyl)imidazo[1,2-a]pyridin-3-amine] were 62 ± 4.8 µM, over 100 µM, over 100 µM and 55 ± 0.4 µM.

In general, IC50 refers to the concentration that inhibits the measured activity by half.

These data come from PMC10718296 (RSC Advances, 2023).
